This note sets out measurements from ChEMBL document CHEMBL1156765, “Novel organic proteasome inhibitors identified by virtual and in vitro screening” (J Med Chem, 2010).

Usually IC50 stands for the concentration that gives 50% inhibition. The EC50 is the concentration giving half of the maximal effect. A higher EC50 goes with weaker potency. Usually inhibition stands for the relative decrease from the control value, in per cent. A high value points to a response far below the control.

The source made the active and inactive calls. The rule behind the calls is not given here.

The nature of test [1]: Inhibition of chymotrypsin-like activity of rabbit 20S proteasome at pH 8 after 15 mins. The arrangement: species or system Oryctolagus cuniculus. Summed up:
(§1)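 Rabbit 20S proteasome held with inhibitor for 15 min at pH 8, 37 °C. The matching fluorogenic substrate was then added to read the remaining chymotrypsin-like, post-acid or trypsin-like activity. Results are reported as IC50, or as % inhibition at a single inhibitor concentration of 50 or 100 μM.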

The nature of test [2]: Inhibition of post-acid activity of rabbit 20S proteasome at pH 8 after 15 mins. Details: species or system Oryctolagus cuniculus. The procedure, abridged: as §1
The target of test [3] is T1, Calpain-1 catalytic subunit (Homo sapiens) (UniProt P07384).
T1 sequence (whole entry): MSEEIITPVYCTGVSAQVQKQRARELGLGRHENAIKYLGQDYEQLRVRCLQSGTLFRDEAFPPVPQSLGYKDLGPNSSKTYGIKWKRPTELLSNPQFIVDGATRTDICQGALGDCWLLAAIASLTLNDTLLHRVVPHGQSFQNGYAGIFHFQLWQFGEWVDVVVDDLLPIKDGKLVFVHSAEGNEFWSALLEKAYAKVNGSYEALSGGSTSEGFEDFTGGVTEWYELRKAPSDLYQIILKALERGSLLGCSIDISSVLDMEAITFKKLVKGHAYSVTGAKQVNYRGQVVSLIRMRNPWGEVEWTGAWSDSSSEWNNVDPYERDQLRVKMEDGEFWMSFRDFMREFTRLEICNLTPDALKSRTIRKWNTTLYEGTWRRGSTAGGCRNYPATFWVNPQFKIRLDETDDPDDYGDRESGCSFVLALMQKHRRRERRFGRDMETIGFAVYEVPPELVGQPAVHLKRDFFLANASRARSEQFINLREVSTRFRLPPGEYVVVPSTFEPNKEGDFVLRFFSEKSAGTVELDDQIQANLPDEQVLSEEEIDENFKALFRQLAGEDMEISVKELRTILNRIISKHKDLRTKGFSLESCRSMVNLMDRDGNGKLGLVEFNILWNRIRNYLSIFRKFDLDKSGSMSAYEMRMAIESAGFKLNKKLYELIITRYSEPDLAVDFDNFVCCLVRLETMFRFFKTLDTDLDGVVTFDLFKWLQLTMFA
Description: Inhibition of cytosolic calpain 1 at 50 uM at pH 7.2.

Test [4] addresses T1, Calpain-1 catalytic subunit (Homo sapiens). The test can be described thus: Inhibition of cytosolic calpain 1 at 100 uM at pH 7.2.
A further test relates to HeLa. Description: Cytotoxicity against human HeLa cells after 48 hrs by XTT assay. It counts as functional, cell-based. On the technique in general: Tetrazolium assays rely on reduction of a dye to a coloured formazan, in cell work by metabolically active cells.
The test system of another test is HEK293. Description: Cytotoxicity against human HEK293 cells after 48 hrs by XTT assay. Type of test: functional, cell-based. The following applies: HEK293, 48 h.
Test [5] is filed under the species Oryctolagus cuniculus. Description: Inhibition of chymotrypsin-like activity of rabbit 20S proteasome at 50 uM at pH 8 after 15 mins. The procedure, abridged: as §1
The species entered for test [6] is Oryctolagus cuniculus. Description: Inhibition of post-acid activity of rabbit 20S proteasome at 50 uM at pH 8 after 15 mins. The procedure, abridged:
as §1

Test [7] can be described thus: Inhibition of trypsin-like activity of rabbit 20S proteasome at pH 8 after 15 mins. Details: species or system Oryctolagus cuniculus. The procedure, abridged: as §1
Test [8] is filed under the species Oryctolagus cuniculus. The test can be described thus: Inhibition of trypsin-like activity of rabbit 20S proteasome at 50 uM at pH 8 after 15 mins. Summed up: as §1
The species entered for test [9] is Oryctolagus cuniculus. The test can be described thus: Inhibition of trypsin-like activity of rabbit 20S proteasome at 100 uM at pH 8 after 15 mins. The procedure, abridged: as §1
The species entered for test [10] is Oryctolagus cuniculus. The test can be described thus: Inhibition of post-acid activity of rabbit 20S proteasome at 100 uM at pH 8 after 15 mins. The procedure, abridged: as §1
The species named for test [11] is Oryctolagus cuniculus. Description: Inhibition of chymotrypsin-like activity of rabbit 20S proteasome at 100 uM at pH 8 after 15 mins. The procedure, abridged:
as §1

As to `CCCN(CCC)S(=O)(=O)c1ccc(NC(=O)c2ccc(C(C)(C)C)cc2)cc1`, the IC50 in test [1] (read-out: IC50) came to 18.9 µM; in test [2] (read-out: IC50), 8 µM. Moreover, the outcome in test [3] and in test [4] was inactive. Further, the half-maximal effective concentration (EC50) in the test with HeLa was 9 µM; in the test on HEK293 it was < 5 µM.

Compound `O=C(Nc1ccc(S(=O)(=O)NCc2ccccc2)cc1)c1cc(-c2cccs2)nc2ccccc12` showed an inhibition in the test listed under Oryctolagus cuniculus [5] of 70.1%. In addition, the IC50 entry in test [2] is “Not Active”.

`Cc1ccc(-c2nnc(Nc3ccccc3)c3ccccc23)cc1S(=O)(=O)NCC1CCCO1` (stereo not drawn): in [1], the concentration for half-maximal inhibition (IC50) entry is reported as “Not Active”. Besides, the inhibition in the test filed under Oryctolagus cuniculus [6] stood at 52%.

In the case of `C=CCN(CC=C)S(=O)(=O)c1ccc(NC(=O)c2ccc(C(C)(C)C)cc2)cc1`, the IC50 in [1] (read-out: IC50) was found to be 1.9 µM; in test [2] (read-out: IC50), 10 µM; in test [7] (read-out: IC50), 4.5 µM. In addition, the result in test [3] and in [4] was inactive. Besides, the values for the EC50 in the test on HeLa and with HEK293 were 12.3 µM and 9.7 µM, respectively.

Consider `Cc1ccc(-c2nnc(Nc3cccc(O)c3)c3ccccc23)cc1S(=O)(=O)NC(C)(C)CO`, for which the figures for the IC50 in test [1] (read-out: IC50), in [2] (read-out: IC50) and in test [7] (read-out: IC50) were 35.4 µM, 14.8 µM and 67.8 µM, respectively.

As to `COc1ccc(NC(=O)C23CC4CC(C2)CC(c2ccc(C)cc2)(C4)C3)cc1`, the IC50 was 26.2 µM in test [1] (read-out: IC50) and 50 µM in test [2] (read-out: IC50).

As for `CC(C)(C)c1ccc(/C=C/C(=O)N2CCN(c3ccc([N+](=O)[O-])cc3)CC2)cc1`, the IC50 result in [1] and in test [7] was “Not Active” in each case. Also, the inhibition in the test listed under Oryctolagus cuniculus [6] came to 52%.

Consider `COc1ccc(N2CCN(C(=S)Nc3ccc([N+](=O)[O-])cc3)CC2)cc1`, for which the results for the IC50 in test [1] (read-out: IC50) and in test [2] (read-out: IC50) were 10.8 µM and 9 µM, respectively. In the test with HEK293, the response was half-maximal at 50 µM (EC50).

With `Cc1ccc(-c2nnc(Nc3cccc(O)c3)c3ccccc23)cc1S(=O)(=O)NC(C)(C)C`, in test [1] (read-out: IC50), the IC50 turned out to be 28.3 µM. Also, the values for the inhibition in the test listed under Oryctolagus cuniculus [6] and in the test filed under Oryctolagus cuniculus [8] were 29% and 44%, respectively. In the test on HEK293, this compound gave an EC50 of 10.4 µM.

For `Cc1ccccc1C(=O)Nc1ccc(S(=O)(=O)NCc2ccccc2)cc1`, in test [1], the IC50 entry was “Not Active”. Besides, the inhibition is 54% in the test listed under Oryctolagus cuniculus [6] and 13% in the test filed under Oryctolagus cuniculus [9].

For `CCOc1ccc(-c2cc(C(=O)Nc3ccc(S(=O)(=O)NC(C)=O)cc3)c3ccccc3n2)cc1`, in [1], the IC50 result is listed as “Not Active”. The figures for the inhibition in the test filed under Oryctolagus cuniculus [10] and in the test filed under Oryctolagus cuniculus [8] were 42% and 45%, respectively.

For `CC(C)(C)c1ccc(OCC(=O)N2CCN(c3ccc([N+](=O)[O-])cc3)CC2)c(Br)c1`, the IC50 entry in test [1] and in test [7] was “Not Active” each time. In the test listed under Oryctolagus cuniculus [6], this compound returned an inhibition of 49%.

`CC(=O)NS(=O)(=O)c1ccc(NC(=O)c2cc(-c3ccc(Cl)s3)nc3ccccc23)cc1`: the EC50 with HeLa was 100 µM; in the test with HEK293 it was 75 µM.

In the case of `COc1ccc(NC(=O)C23CC4CC(C2)CC(C(=O)Nc2ccc(OC)cc2)(C4)C3)cc1`, the IC50 in test [1] (read-out: IC50) amounted to 11.7 µM; in test [2] (read-out: IC50) it was 12.4 µM.

As for `CC(C)(C)c1ccc(C(=O)Nc2ccc(S(=O)(=O)N3CCCCCC3)cc2)cc1`, the IC50 in test [1] (read-out: IC50) is > 50 µM. In the test listed under Oryctolagus cuniculus [10], this compound displayed an inhibition of 63%.

In turn, `CCN(CC)S(=O)(=O)c1ccc(NC(=O)c2ccc(C(C)(C)C)cc2)cc1` showed an inhibition in the test filed under Oryctolagus cuniculus [11] of 87%. For the same compound, the IC50 in test [2] (read-out: IC50) is > 25 µM.

Turning to `COc1ccc(N2CCN(C(=O)COc3ccc(C(C)(C)C)cc3)CC2)c([N+](=O)[O-])c1`, in the test filed under Oryctolagus cuniculus [5], the inhibition is 40%. Also, the IC50 entry in test [2] is “Not Active”.

Consider `CCOC(=O)CNS(=O)(=O)c1cc(-c2nnc(Nc3cccc(O)c3)c3ccccc23)ccc1C`, for which the values for the inhibition in the test filed under Oryctolagus cuniculus [5] and in the test filed under Oryctolagus cuniculus [9] were 35% and 63%, respectively. Moreover, the IC50 in test [2] (read-out: IC50) stood at 39 µM. In the test on HEK293, this compound came in with an EC50 of 13.9 µM.

With `CCc1ccc(-c2cc(C(=O)Nc3ccc(S(=O)(=O)NC(C)=O)cc3)c3ccccc3n2)cc1`, the IC50 entry in test [1] is “Not Active”; in test [7] (read-out: IC50), 25.6 µM. In the test listed under Oryctolagus cuniculus [10], this compound yielded an inhibition of 45%.
